Experimental data published in ChEMBL document CHEMBL1128504, “Novel, potent, and orally active substance P antagonists: synthesis and antagonist activity of N-benzylcarboxamide derivatives of pyrido[3,4-b]pyridine” (J Med Chem, 1995).

How the values were obtained:
[1] = tested on: Cavia porcellus; assay: Percent inhibition of capsaicin-induced plasma extravasation in guinea-pig trachea at 3 mg/kg intravenous administration; format: functional
[2] = target: Substance-P receptor (Homo sapiens, UniProt P25103); assay: Inhibition of [125I]-BH-Substance P binding to tachykinin receptor 1 in human IM-9 cells; format: cell-based
Chain of Substance-P receptor (P25103 whole entry): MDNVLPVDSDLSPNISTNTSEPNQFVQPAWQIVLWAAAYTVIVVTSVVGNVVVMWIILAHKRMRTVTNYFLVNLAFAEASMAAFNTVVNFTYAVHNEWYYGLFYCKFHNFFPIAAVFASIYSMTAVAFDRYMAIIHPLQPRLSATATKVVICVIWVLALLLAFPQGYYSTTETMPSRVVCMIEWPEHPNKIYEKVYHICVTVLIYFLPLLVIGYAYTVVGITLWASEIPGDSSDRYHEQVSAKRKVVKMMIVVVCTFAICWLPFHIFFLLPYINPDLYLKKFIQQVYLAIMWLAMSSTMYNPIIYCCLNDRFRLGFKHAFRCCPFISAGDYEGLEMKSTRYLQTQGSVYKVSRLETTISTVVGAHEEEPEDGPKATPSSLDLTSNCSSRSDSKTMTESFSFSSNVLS

[3] = tested on: Cavia porcellus; assay: Inhibition of capsaicin-induced plasma extravasation in guinea-pig trachea on intravenous administration; format: functional
[4] = tested on: Cavia porcellus; assay: Inhibition of capsaicin-induced plasma extravasation in guinea-pig trachea on peroral administration; format: functional; conditions: po
How it was run: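 Male Hartley guinea pigs (n = 6); sample given orally 45 min before pentobarbital 35 mg/kg ip. Capsaicin […] plus Evans' blue 20 mg/kg iv in ethanol-saline (3:7); trachea removed 10 min later after saline perfusion. Dye extracted in acetone-sodium sulfate and read at 620 nm per g tissue. Inhibition calculated relative to blank and control means.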

Cc1cc2c(-c3ccccc3)c(NC(=O)N(C)Cc3ccccc3Cl)n(C)c(=O)c2cc1C
inhibition in vivo at 3 mg/kg [1]: 58.5%

Cc1cccc(NC(=O)Nc2c(-c3ccccc3)c3cc(C)c(C)cc3c(=O)n2C)c1
IC50 [2]: 840 nM

Cc1cc2c(-c3ccccc3)c(NC(=O)NCc3ccccc3)n(C)c(=O)c2cc1C
IC50 [2]: 140 nM

Cc1cc(C)cc(CN(C)C(=O)c2c(-c3ccc(F)cc3)c3cccnc3c(=O)n2C)c1
IC50 [2]: 5.1 nM

COc1ccccc1CNCc1c(-c2ccccc2)c2ccccc2c(=O)n1C
IC50 [2]: 460 nM

Cc1cc2c(-c3ccccc3)c(C(=O)N(C)Cc3cc(C(F)(F)F)cc(C(F)(F)F)c3)n(C)c(=O)c2cc1C
ED50 [3]: 0.49 mg/kg

CN(Cc1cc(C(F)(F)F)cc(C(F)(F)F)c1)C(=O)c1c(-c2ccc(F)cc2)c2cccnc2c(=O)n1C
ED50 [3]: 0.017 mg/kg | IC50 [2]: 0.21 nM | ED50 [4]: 0.068 mg/kg

Cc1cc2c(-c3ccccc3)c(NC(=O)N(C)Cc3cc(C(F)(F)F)cc(C(F)(F)F)c3)n(C)c(=O)c2cc1C
IC50 [2]: 54 nM

COc1ccccc1CNC(=O)c1c(-c2ccccc2C)c2ccccc2c(=O)n1C
IC50 [2]: 470 nM

Cc1ccccc1-c1c(C(=O)NCc2cc(C(F)(F)F)cc(C(F)(F)F)c2)n(C)c(=O)c2ccccc12
ED50 [3]: 1.1 mg/kg

CN(Cc1ccccc1)C(=O)Nc1c(-c2ccccc2)c2ccccc2c(=O)n1C
IC50 [2]: 1100 nM

COc1ccccc1CN[C@H]1CCCN[C@H]1c1ccccc1 [CP-99994]
ED50 [3]: 0.017 mg/kg | ED50 [4]: 8.7 mg/kg

COc1ccccc1CN(C)C(=O)c1c(-c2ccc(F)cc2)c2cccnc2c(=O)n1C
ED50 [3]: 0.084 mg/kg

Cc1cc2c(-c3ccccc3)c(CNCc3cc(C(F)(F)F)cc(C(F)(F)F)c3)n(C)c(=O)c2cc1C
IC50 [2]: 250 nM

CN(Cc1c(-c2ccccc2)c2ccccc2c(=O)n1C)C(=O)Cc1cc(C(F)(F)F)cc(C(F)(F)F)c1
IC50 [2]: 110 nM

Cn1c(C(=O)NCc2cc(C(F)(F)F)cc(C(F)(F)F)c2)c(-c2ccc(F)cc2)c2cccnc2c1=O
ED50 [3]: 0.48 mg/kg | IC50 [2]: 1.1 nM

CN(Cc1cc(C(F)(F)F)cc(C(F)(F)F)c1)C(=O)c1c(-c2ccccc2)c2cccnc2c(=O)n1C
ED50 [3]: 0.027 mg/kg | IC50 [2]: 0.25 nM | ED50 [4]: 0.17 mg/kg

CN(Cc1cc(C(F)(F)F)cc(C(F)(F)F)c1)Cc1c(-c2ccccc2)c2ccccc2c(=O)n1C
IC50 [2]: 600 nM

Cc1ccccc1-c1c(C(=O)N(C)Cc2cc(C(F)(F)F)cc(C(F)(F)F)c2)n(C)c(=O)c2ccccc12
ED50 [3]: 0.18 mg/kg | ED50 [4]: 0.81 mg/kg

Cc1cc2c(-c3ccccc3)c(NC(=O)N(C)Cc3ccccc3)n(C)c(=O)c2cc1C
inhibition in vivo at 3 mg/kg [1]: 57.3%

Cc1ccc(-c2c(C(=O)N(C)Cc3cc(C(F)(F)F)cc(C(F)(F)F)c3)n(C)c(=O)c3ncccc23)cc1 [7-METHYL-8-OXO-5-P-TOLYL-7,8-DIHYDRO-[1,7]NAPHTHYRIDINE-6-CARBOXYLIC ACID (3,5-BIS-TRIFLUOROMETHYL-BENZYL)-METHYL-AMIDE (STRUCTURAL MIX)]
IC50 [2]: 7 nM | ED50 [4]: 0.11 mg/kg

Cc1ccc(-c2c(C(=O)N(C)Cc3cc(Cl)cc(Cl)c3)n(C)c(=O)c3ncccc23)cc1
IC50 [2]: 3.4 nM

COc1ccccc1CNCc1c(-c2ccccc2)c2cc(C)c(C)cc2c(=O)n1C
inhibition in vivo at 3 mg/kg [1]: 36.3%

CN(Cc1cc(C(F)(F)F)cc(C(F)(F)F)c1)C(=O)c1c(-c2ccc(F)cc2)c2ccccc2c(=O)n1C
ED50 [3]: 0.063 mg/kg | IC50 [2]: 0.4 nM | ED50 [4]: 1 mg/kg

Cc1cc(C)cc(CN(C)C(=O)Nc2c(-c3ccccc3)c3cc(C)c(C)cc3c(=O)n2C)c1
IC50 [2]: 28 nM

COc1ccccc1CNC(=O)c1c(-c2ccccc2)c2ccccc2c(=O)n1C
IC50 [2]: 860 nM

CN(Cc1ccccc1Cl)C(=O)c1c(-c2ccc(F)cc2)c2cccnc2c(=O)n1C
IC50 [2]: 32 nM

Cc1cc(C)cc(CN(C)C(=O)c2c(-c3ccccc3C)c3ccccc3c(=O)n2C)c1
IC50 [2]: 32 nM

CN(Cc1ccccc1Cl)C(=O)Nc1c(-c2ccc(F)cc2)c2ccccc2c(=O)n1C
IC50 [2]: 480 nM

COc1ccccc1CN(C)Cc1c(-c2ccccc2)c2cc(C)c(C)cc2c(=O)n1C
IC50 [2]: 800 nM

Cc1ccc(-c2c(C(=O)N(C)Cc3cc(C)cc(C)c3)n(C)c(=O)c3ncccc23)cc1
IC50 [2]: 4.4 nM
